Data published in ChEMBL document CHEMBL1687936, “Radiosynthesis and biological evaluation of L- and D-S-(3-[18F]fluoropropyl)homocysteine for tumor imaging using positron emission tomography” (J Med Chem, 2011).

Experiments:
[1] = tested on: Pancreas; test: Metabolic stability in pancreas of BALB/c nude mouse xenografted with human A375 cells assessed as radioactivity after 0.25 to 1 hrs by HPLC analysis; assay type: ADME, tissue-based, A-375; conditions: in vivo
Method in brief: (§1)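 A375-tumored Balb/c nude mice received 18-20 MBq tracer iv. Plasma and urine were spiked with unlabeled FPHCys and KF and injected directly; tissues were sonicated in saline with carrier and centrifuged at 6000g. Radio-HPLC on C18 with methanol/phosphate buffer pH 6 gave intact fraction as authentic peak over total activity, at 0.25, 1 and 2 h.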

[2] = tested on: Kidney; test: Biodistribution in kidney of BALB/c nude mouse xenografted with human A375 cells at 0.8 to 1 MBq, iv after 60 mins by gamma-counter; assay type: ADME, organism-based, A-375; conditions: in vivo, 1 h
Method in brief: (§2)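 Female Balb/c nude mice with s.c. A375 flank tumors, studied 26 days after tumor induction. Tracer 0.8-1 MBq in 100 μL saline given i.v. Groups of n = 5 killed at 15, 30, 60 and 120 min. Organs weighed and counted in a γ-counter against dilutions of the injected dose. Values are % ID/g wet tissue, mean ± SD.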

[3] = tested on: Brain; test: Biodistribution in brain of BALB/c nude mouse xenografted with human A375 cells at 0.8 to 1 MBq, iv after 30 mins by gamma-counter; assay type: ADME, organism-based, A-375; conditions: in vivo, 0.5 h; method in brief: as §2
[4] = tested on: Blood; test: Biodistribution in blood of BALB/c nude mouse xenografted with human A375 cells at 0.8 to 1 MBq, iv after 60 mins by gamma-counter; assay type: ADME, organism-based, A-375; conditions: in vivo, 1 h; method in brief: as §2
[5] = tested on: A-375; test: Drug uptake in human A375 cells in presence of amino acid transport system A inhibitor MeAIB; assay type: ADME, cell-based
Method in brief: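 Cells were prepared as for the uptake assay and preincubated at 37 °C with inhibitor at 12.5 mmol/L in PBS; controls received PBS. 0.37 MBq [18F]tracer was added and incubated 30 min at 37 °C. Cells were washed cold, lysed and γ-counted. Uptake is given as % of the control group, n = 3.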

[6] = Biodistribution in tumor of BALB/c nude mouse xenografted with human A375 cells at 0.8 to 1 MBq, iv after 30 mins by gamma-counter; assay type: ADME, organism-based, Neoplasm, A-375; conditions: in vivo, 0.5 h; method in brief: as §2
[7] = tested on: Bone; test: Biodistribution in bone of BALB/c nude mouse xenografted with human A375 cells at 0.8 to 1 MBq, iv after 120 mins by gamma-counter; assay type: ADME, organism-based, Bone element, A-375; conditions: in vivo, 2 h; method in brief: as §2
[8] = Metabolic stability in human A375 cells xenografted in BALB/c nude mouse assessed as radioactivity after 0.25 to 2 hrs by HPLC analysis; assay type: ADME, cell-based, A-375; conditions: in vivo; method in brief: as §1
[9] = tested on: Blood; test: Biodistribution in blood of BALB/c nude mouse xenografted with human A375 cells at 0.8 to 1 MBq, iv after 120 mins by gamma-counter; assay type: ADME, organism-based, A-375; conditions: in vivo, 2 h; method in brief: as §2
[10] = tested on: Pancreas; test: Biodistribution in pancreas of BALB/c nude mouse xenografted with human A375 cells at 0.8 to 1 MBq, iv after 60 mins by gamma-counter; assay type: ADME, organism-based, A-375; conditions: in vivo, 1 h; method in brief: as §2
[11] = tested on: Heart; test: Biodistribution in heart of BALB/c nude mouse xenografted with human A375 cells at 0.8 to 1 MBq, iv after 15 mins by gamma-counter; assay type: ADME, organism-based, A-375; conditions: in vivo, 0.25 h; method in brief: as §2
[12] = tested on: Muscle tissue; test: Biodistribution in muscle of BALB/c nude mouse xenografted with human A375 cells at 0.8 to 1 MBq, iv after 120 mins by gamma-counter; assay type: ADME, organism-based, A-375; conditions: in vivo, 2 h; method in brief: as §2
[13] = Biodistribution in tumor of BALB/c nude mouse xenografted with human A375 cells at 0.8 to 1 MBq, iv after 60 mins by gamma-counter; assay type: ADME, organism-based, Neoplasm, A-375; conditions: in vivo, 1 h; method in brief: as §2
[14] = Biodistribution in tumor of BALB/c nude mouse xenografted with human A375 cells at 0.8 to 1 MBq, iv after 120 mins by gamma-counter; assay type: ADME, organism-based, Neoplasm, A-375; conditions: in vivo, 2 h; method in brief: as §2
[15] = Biodistribution in tumor of BALB/c nude mouse xenografted with human A375 cells at 0.8 to 1 MBq, iv after 15 mins by gamma-counter; assay type: ADME, organism-based, Neoplasm, A-375; conditions: in vivo, 0.25 h; method in brief: as §2
[16] = tested on: Pancreas; test: Biodistribution in pancreas of BALB/c nude mouse xenografted with human A375 cells at 0.8 to 1 MBq, iv after 30 mins by gamma-counter; assay type: ADME, organism-based, A-375; conditions: in vivo, 0.5 h; method in brief: as §2
[17] = tested on: Urinary bladder; test: Biodistribution in bladder of BALB/c nude mouse xenografted with human A375 cells after 60 mins by PET/CT imaging; assay type: ADME, organism-based, A-375; conditions: in vivo, 1 h
Method in brief: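 Female Balb/c nude mice with A375 tumors (1×10^6 cells in Ca/Mg-free PBS injected s.c. in left flank at 6 weeks old). Mice under isoflurane in oxygen. 10 min CT scan, then 18-20 MBq tracer in 100 μL saline given i.v. with a 2 h PET acquisition. Coronal images at 60 min postinjection; n = 3.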

[18] = tested on: Brain; test: Drug level in brain cortex extract of BALB/c nude mouse xenografted with human A375 cells assessed as radioactivity in protein fraction after 0.25 to 2 hrs; assay type: ADME, tissue-based, A-375; conditions: in vivo
Method in brief: (§3)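 Female Balb/c nude mice bore subcutaneous A375 flank tumors and received 18-20 MBq tracer iv. Plasma or tissue was sonicated in 10% TCA with unlabeled FPHCys and KF, then centrifuged at 6000g; the pellet was re-extracted twice. Protein-bound fraction is pellet versus supernatant radioactivity, sampled at 0.25, 1 and 2 h.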

[19] = tested on: Pancreas; test: Biodistribution in pancreas of BALB/c nude mouse xenografted with human A375 cells at 0.8 to 1 MBq, iv after 120 mins by gamma-counter; assay type: ADME, organism-based, A-375; conditions: in vivo, 2 h; method in brief: as §2
[20] = tested on: Lung; test: Biodistribution in lungs of BALB/c nude mouse xenografted with human A375 cells at 0.8 to 1 MBq, iv after 120 mins by gamma-counter; assay type: ADME, organism-based, A-375; conditions: in vivo, 2 h; method in brief: as §2
[21] = tested on: Brain; test: Metabolic stability in brain of BALB/c nude mouse xenografted with human A375 cells assessed as radioactivity after 0.25 to 1 hrs by HPLC analysis; assay type: ADME, tissue-based, A-375; conditions: in vivo; method in brief: as §1
[22] = tested on: Spleen; test: Biodistribution in spleen of BALB/c nude mouse xenografted with human A375 cells at 0.8 to 1 MBq, iv after 30 mins by gamma-counter; assay type: ADME, organism-based, A-375; conditions: in vivo, 0.5 h; method in brief: as §2
[23] = tested on: Muscle tissue; test: Biodistribution in muscle of BALB/c nude mouse xenografted with human A375 cells at 0.8 to 1 MBq, iv after 60 mins by gamma-counter; assay type: ADME, organism-based, A-375; conditions: in vivo, 1 h; method in brief: as §2
[24] = tested on: Spleen; test: Biodistribution in spleen of BALB/c nude mouse xenografted with human A375 cells at 0.8 to 1 MBq, iv after 60 mins by gamma-counter; assay type: ADME, organism-based, A-375; conditions: in vivo, 1 h; method in brief: as §2
[25] = tested on: Lung; test: Biodistribution in lungs of BALB/c nude mouse xenografted with human A375 cells at 0.8 to 1 MBq, iv after 15 mins by gamma-counter; assay type: ADME, organism-based, A-375; conditions: in vivo, 0.25 h; method in brief: as §2
[26] = tested on: Heart; test: Biodistribution in heart of BALB/c nude mouse xenografted with human A375 cells at 0.8 to 1 MBq, iv after 30 mins by gamma-counter; assay type: ADME, organism-based, A-375; conditions: in vivo, 0.5 h; method in brief: as §2
[27] = tested on: Kidney; test: Biodistribution in kidney of BALB/c nude mouse xenografted with human A375 cells at 0.8 to 1 MBq, iv after 15 mins by gamma-counter; assay type: ADME, organism-based, A-375; conditions: in vivo, 0.25 h; method in brief: as §2
[28] = tested on: Spleen; test: Biodistribution in spleen of BALB/c nude mouse xenografted with human A375 cells at 0.8 to 1 MBq, iv after 120 mins by gamma-counter; assay type: ADME, organism-based, A-375; conditions: in vivo, 2 h; method in brief: as §2
[29] = tested on: Pancreas; test: Drug level in pancreas extract of BALB/c nude mouse xenografted with human A375 cells assessed as radioactivity in protein fraction after 0.25 to 2 hrs; assay type: ADME, tissue-based, A-375; conditions: in vivo; method in brief: as §3
[30] = tested on: Spleen; test: Biodistribution in spleen of BALB/c nude mouse xenografted with human A375 cells at 0.8 to 1 MBq, iv after 15 mins by gamma-counter; assay type: ADME, organism-based, A-375; conditions: in vivo, 0.25 h; method in brief: as §2
[31] = Drug level in tumor extract of BALB/c nude mouse xenografted with human A375 cells assessed as radioactivity in protein fraction after 0.25 to 2 hrs; assay type: ADME, Neoplasm, A-375; conditions: in vivo; method in brief: as §3

Row | Compound | Stability [1] [%] | Drug uptake [2] [% ID/g] | Drug uptake [3] [% ID/g] | Drug uptake [4] [% ID/g] | Drug uptake [5] | Drug uptake [6] [% ID/g] | Drug uptake [7] [% ID/g] | Stability [8] [%] | Drug uptake [9] [% ID/g] | Drug uptake [10] [% ID/g] | Drug uptake [11] [% ID/g] | Drug uptake [12] [% ID/g] | Drug uptake [13] [% ID/g] | Drug uptake [14] [% ID/g] | Drug uptake [15] [% ID/g] | Drug uptake [16] [% ID/g] | Drug uptake [17] | Drug uptake [18] [%] | Drug uptake [19] [% ID/g] | Drug uptake [20] [% ID/g] | further results
1 | Cl.N[C@@H](CCSCCC[18F])C(=O)O | 85 | 5.96 | 2.57 | 2.32 | Active | 8.28 | 1.69 | 82 | 1.38 | 6.97 | 5.08 | 1.52 | 5.64 | 4.4 | 9.41 | 12.3 | Active | 1 | 3.77 | 1.63 | Stability [21]: 85%; Drug uptake [22]: 4.18 % ID/g; Drug uptake [23]: 2.52 % ID/g; Drug uptake [24]: 2.11 % ID/g; Drug uptake [25]: 5.21 % ID/g; Drug uptake [26]: 4.2 % ID/g; Drug uptake [27]: 15.4 % ID/g; Drug uptake [28]: 1.39 % ID/g; Drug uptake [29]: 1%; Drug uptake [30]: 5.05 % ID/g; Drug uptake [31]: 1%
2 | Cl.N[C@H](CCSCCC[18F])C(=O)O | 85 | 2.75 | 1.56 | 0.89 | Active | 5.87 | 1.05 | 82 | 0.89 | 4.79 | 3.92 | 0.63 | 3.91 | 1.68 | 6.01 | 19.6 | Active | 1 | 1.43 | 0.85 | Stability [21]: 85%; Drug uptake [22]: 2.83 % ID/g; Drug uptake [23]: 1.44 % ID/g; Drug uptake [24]: 0.95 % ID/g; Drug uptake [25]: 4.11 % ID/g; Drug uptake [26]: 3.05 % ID/g; Drug uptake [27]: 12.2 % ID/g; Drug uptake [28]: 0.31 % ID/g; Drug uptake [29]: 1%; Drug uptake [30]: 4.24 % ID/g; Drug uptake [31]: 1%
